The text below walks through data of ChEMBL document CHEMBL4706562, “Design, synthesis and evaluation of covalent inhibitors of DprE1 as antitubercular agents” (Eur J Med Chem, 2020).

Values after ≈ are worked out from the molar mass of the structure shown. Active and inactive are the calls of the source. Where only a bound is given, the exact number is not on record here.

For data set [1], the target named is T1, Decaprenylphosphoryl-beta-D-ribose oxidase (Mycobacterium tuberculosis (strain ATCC 25618 / H37Rv)) (UniProt P9WJF1).
T1 sequence (whole entry): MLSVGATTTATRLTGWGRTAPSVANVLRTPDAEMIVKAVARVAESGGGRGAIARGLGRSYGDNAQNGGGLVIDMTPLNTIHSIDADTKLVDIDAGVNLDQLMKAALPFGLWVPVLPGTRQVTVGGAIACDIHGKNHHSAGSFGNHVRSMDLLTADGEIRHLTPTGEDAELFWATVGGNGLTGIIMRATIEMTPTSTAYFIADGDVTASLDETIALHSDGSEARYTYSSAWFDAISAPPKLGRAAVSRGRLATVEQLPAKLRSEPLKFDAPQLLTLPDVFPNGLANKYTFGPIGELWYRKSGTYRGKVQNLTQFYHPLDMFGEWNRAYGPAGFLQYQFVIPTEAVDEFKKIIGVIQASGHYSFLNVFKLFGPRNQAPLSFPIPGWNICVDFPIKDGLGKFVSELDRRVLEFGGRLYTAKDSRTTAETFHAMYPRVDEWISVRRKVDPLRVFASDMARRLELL
Description: Inhibition of Mycobacterium tuberculosis H37Rv DprE1 assessed as increase in trehalose dimycolates at 10 x MIC preincubated for 24 hrs using [14C]acetate by TLC based metabolic labelling assay relative to control. The gist of the method: (§1)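 M. tuberculosis H37Rv cultures labelled with [14C]acetate for 24 h. […] Lipids extracted and resolved by TLC, with TDM/TMM compared to untreated control cells. BTZ043 and PBTZ169 served as control inhibitors.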

Data set [2] deals with T2, Decaprenylphosphoryl-beta-D-ribose oxidase (Mycobacterium tuberculosis (strain ATCC 25618 / H37Rv), UniProt P9WJF1).
T2 sequence (P9WJF1 whole entry): T1 sequence (whole entry)
As to the kind of experiment: Inhibition of Mycobacterium tuberculosis DprE1 expressed in Escherichia coli BL21 (DE3) cells assessed as formation of resorufin using FPR as substrate by Amplex Red hydrogen/peroxidase coupled assay.

Data set [3] deals with T1, Decaprenylphosphoryl-beta-D-ribose oxidase (Mycobacterium tuberculosis (strain ATCC 25618 / H37Rv)). Description: Inhibition of Mycobacterium tuberculosis H37Rv DprE1 assessed as increase in trehalose monomycolates at 10 x MIC preincubated for 24 hrs using [14C]acetate by TLC based metabolic labelling assay relative to control. The gist of the method:
as §1

Data set [4] concerns Mycobacterium tuberculosis. Description: Antimycobacterial activity against Mycobacterium tuberculosis H37Rv ATCC 25618 assessed as inhibition of visible bacterial growth by MABA assay. The data set is classed as functional. The method, boiled down:
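Inoculum adjusted to 1.0 McFarland, diluted 1:20 in Middlebrook 7H9 with 10% OADC and 0.2% glycerol. Compounds taken from 1.0 mg/mL DMSO stocks and serially diluted two-fold. Microplate alamar blue read-out: blue to pink marks growth, colours recorded after 24 h. MIC taken as the lowest concentration giving no colour change. PBTZ169 served as positive control.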
On the technique in general: Resazurin is reduced to fluorescent resorufin, in cell work by metabolically active cells.

The target in data set [5] is T1, Decaprenylphosphoryl-beta-D-ribose oxidase (Mycobacterium tuberculosis (strain ATCC 25618 / H37Rv)). Description: Inhibition of Mycobacterium tuberculosis DprE1 expressed in Escherichia coli BL21 (DE3) cells assessed as formation of resorufin using FPR as substrate at 20 uM by Amplex Red hydrogen/peroxidase coupled assay. Also noted: scale not given: the % may be the effect or the level left.

For data set [6] the target is unchanged. As to the kind of experiment: Inhibition of Mycobacterium tuberculosis H37Rv DprE1 assessed as increase in trehalose monomycolates at 100 x MIC incubated for 24 hrs using [14C]acetate by TLC based metabolic labelling assay relative to control. The gist of the method: as §1
Data set [7] has the same target. Description: Inhibition of Mycobacterium tuberculosis H37Rv DprE1 assessed as increase in trehalose dimycolates at 100 x MIC incubated for 24 hrs using [14C]acetate by TLC based metabolic labelling assay relative to control. The gist of the method:
as §1

Data set [8] can be described thus: Reactivity of compound towards methyl thioglycolate in PBS measured after 48 hrs by LC/MS/MS. It counts as physicochemical. Particulars: buffer. The gist of the method:
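Test compound and methyl thioglycolate co-incubated at 37 °C in 50 mM PBS, pH 7.4. The reaction was followed by TLC, and aliquots were injected into LC-MS/MS at set intervals over 48 h. Electrospray positive-ion mass spectra detected MT adducts, and half-life was determined.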

Data set [9] can be described thus: Half life of the compound in PBS assessed as parent compound remaining by HPLC analysis. It counts as physicochemical.
The target in data set [10] is T1, Decaprenylphosphoryl-beta-D-ribose oxidase (Mycobacterium tuberculosis (strain ATCC 25618 / H37Rv)). As to the kind of experiment: Binding affinity to trypsin digested Mycobacterium tuberculosis DprE1 protein assessed as Cys387 adduct formation with 387-CVDFP-391 sequence at 300 uM by measuring retention time by LC/MS analysis.
Data set [11] has the same target. Description: Covalent binding affinity to Mycobacterium tuberculosis DprE1 assessed as adduct formation by measuring 490 Da shift increase in molecular weight at 100 uM by Mass spectrometry analysis.
Data set [12] shares this target. As to the kind of experiment: Binding affinity to trypsin digested Mycobacterium tuberculosis DprE1 protein assessed as Cys387 adduct formation with 385-NICVDFPIL-393 sequence at 300 uM by measuring retention time by LC/MS analysis.
For data set [13] the target is unchanged. As to the kind of experiment: Covalent binding affinity to Mycobacterium tuberculosis DprE1 assessed as adduct formation by measuring 460 Da shift increase in molecular weight at 100 uM by Mass spectrometry analysis.

As usually defined, the IC50 is the midpoint of a concentration-inhibition curve. As usually defined, the MIC is the lowest concentration that inhibits growth of the organism. `O=c1nc(N2CCN(CC3CCCCC3)CC2)sc2c(Br)cc(C(F)(F)F)cc12`: the result in data set [1] and in data set [3] was Active. In addition, the IC50 in data set [2] is 1840 nM. The MIC in [4] is 0.16 µM (≈ 0.0785 µg/mL).

On to `O=c1nc(N2CCN(CC3CCCCC3)CC2)sc2c(/C=C/c3ccccn3)cc(C(F)(F)F)cc12`, for which, in data set [4], the MIC is over 20 µM. The Activity in [5] was under 70%.

As for `CNC(=O)/C=C/c1cc(C(F)(F)F)cc2c(=O)nc(N3CCN(CC4CCCCC4)CC3)sc12`, the result in [6] and in data set [7] was inactive. In data set [2], the IC50 is 390 nM. The MIC in data set [4] is 20 µM (≈ 9.89 µg/mL).

For orientation: half-life means the time needed for the level to fall by half in the phase considered. As to `O=c1nc(N2CCN(CC3CCCCC3)CC2)sc2nc(Cl)ncc12`, the IC50 in [2] is over 20000 nM. Further, the outcome in data set [8] was Active. Also, in [9], the half-life was 4 h. Besides, in data set [4], the MIC was over 20 µM.

For the molecule `COC(=O)CCc1cc(C(F)(F)F)cc2c(=O)nc(N3CCN(CC4CCCCC4)CC3)sc12`, the IC50 in data set [2] turned out to be 5400 nM. For the same molecule, the MIC in data set [4] is over 9 µM.

For the molecule `N#Cc1ccc2c(=O)nc(N3CCN(CC4CCCCC4)CC3)sc2n1`, the IC50 in data set [2] worked out at 7720 nM. Besides, the MIC in data set [4] was over 12 µM.

`N#CCCc1cc(C(F)(F)F)cc2c(=O)nc(N3CCN(CC4CCCCC4)CC3)sc12`: the IC50 in data set [2] worked out at 13200 nM. In data set [4], the MIC was over 9 µM.

Regarding `N#Cc1cc(C(F)(F)F)cc2c(=O)nc(N3CCN(CC4CCCCC4)CC3)sc12`, the IC50 in [2] came to 1700 nM. The result in data set [8] was Active. In addition, the half-life in [9] was 12 h. In data set [4], the MIC came out at 0.16 µM (≈ 0.0698 µg/mL).

For the molecule `N#Cc1ncc2c(=O)nc(N3CCN(CC4CCCCC4)CC3)sc2n1`, the IC50 in [2] was over 20000 nM. The MIC in data set [4] is 6.73 µM (≈ 2.49 µg/mL).

For `C[C@H]1COC2(CCN(c3nc(=O)c4cc(C(F)(F)F)cc([N+](=O)[O-])c4s3)CC2)O1`, the result in data set [6] and in data set [7] was Active.

Regarding `COC(=O)/C=C/c1cc(C(F)(F)F)cc2c(=O)nc(N3CCN(CC4CCCCC4)CC3)sc12`, the outcome in [1], in data set [11] and in data set [3] was Active. The Retention time in [10] stood at 43.3 min. The result in [6] and in data set [7] was inactive. The IC50 in data set [2] is 1240 nM. Further, the outcome in data set [8] was Active. Besides, the half-life in data set [9] is 1 h. Further, the MIC in data set [4] is over 20 µM.

Regarding `O=c1nc(N2CCN(CC3CCCCC3)CC2)sc2c(Cl)cc(C(F)(F)F)cc12`, the outcome in [1] and in data set [3] was Active. Further, in data set [2], the IC50 is 920 nM. Besides, the MIC in [4] worked out at 0.03 µM (≈ 0.0134 µg/mL).

As to `N#C/C=C/c1cc(C(F)(F)F)cc2c(=O)nc(N3CCN(CC4CCCCC4)CC3)sc12`, the Activity result in data set [8] is “Active”; in [5], under 70%. In data set [9], the half-life is 0.2 h. Besides, the MIC in [4] was over 20 µM.

With `NC(=O)CCc1cc(C(F)(F)F)cc2c(=O)nc(N3CCN(CC4CCCCC4)CC3)sc12`, in [2], the IC50 worked out at 16700 nM. Also, in [4], the minimum inhibitory concentration (MIC) was over 9 µM.

In the case of `O=c1nc(N2CCN(CC3CCCCC3)CC2)sc2c([N+](=O)[O-])cc(C(F)(F)F)cc12` [MACOZINONE], the result in data set [6] and in data set [7] was Active.

For `NC(=O)/C=C/c1cc(C(F)(F)F)cc2c(=O)nc(N3CCN(CC4CCCCC4)CC3)sc12`, the result in data set [1], in data set [13] and in data set [3] was Active. For the same molecule, the outcome in data set [6] and in [7] was inactive. Moreover, the IC50 in data set [2] was found to be 200 nM. Moreover, the Retention time in data set [12] turned out to be 29.3 min. Further, the result in [8] was Active. Further, the half-life in data set [9] is 10 h. For the same molecule, in data set [4], the MIC was determined as 20 µM (≈ 9.61 µg/mL).

Consider `CN(C)C(=O)/C=C/c1cc(C(F)(F)F)cc2c(=O)nc(N3CCN(CC4CCCCC4)CC3)sc12`, for which the IC50 in data set [2] was found to be 1250 nM. In addition, the outcome in data set [8] was Active. The half-life in data set [9] is over 48 h. Also, the MIC in [4] is over 20 µM.

For `COC(=O)C#Cc1cc(C(F)(F)F)cc2c(=O)nc(N3CCN(CC4CCCCC4)CC3)sc12`, the result in data set [1] and in data set [3] was Active. Moreover, the outcome in data set [6] and in [7] was inactive. The 50% inhibitory concentration (IC50) in data set [2] came to 140 nM. The result in [8] was Active. Moreover, the half-life in [9] is 1.2 h. Further, in [4], the MIC was 10 µM (≈ 4.94 µg/mL).

`O=c1nc(N2CCN(CC3CCCCC3)CC2)sc2c(I)cc(C(F)(F)F)cc12`: the IC50 in data set [2] stood at 2350 nM. Moreover, the minimal inhibitory concentration (MIC) in data set [4] was determined as 0.63 µM (≈ 0.339 µg/mL).
